Assay results from paper PMC9287213 (Clinical Pharmacokinetics, 2022).
Where two headings read alike, the source gives them in different places.

What was measured:
[1] = hepatic impairment studies; cited from earlier work
[2] = tested on: cytochrome P450 enzymes, sulfation, or glucuronidation enzymes; details: background statement, no reference given; cited from earlier work
albumin = details: in humans; background statement, no reference given; cited from earlier work
[3] = in humans; background statement, no reference given; cited from earlier work
[4] = type: in vivo, human
Method in brief: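 Open-label parallel single-dose study; participants grouped by baseline Child-Pugh A, B, C or normal hepatic function. One subcutaneous 5-mg injection. Plasma sampled pre-dose and 8, 12, 24, 48, 72, 96, 168, 336 h post-dose; analyte immunoprecipitated, quantified by high-resolution LC/MS, positive HESI, range 2.00–500.00 ng/mL. Noncompartmental parameters from actual sampling times; geometric mean (geometric CV%); tmax analysed nonparametrically.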

[5] = tested on: renal or hepatic transporters; details: ref data on file, Eli Lilly and Company; cited from earlier work
[6] = cited from earlier work

Row | Compound | impact of the severity of hepatic disease status on pharmacokinetics [1] | metabolism via pathways involving cytochrome P450 enzymes, sulfation, or glucuronidation enzymes [2] | bound to albumin (albumin) | half-life [3] | CL/F ([4]; human, plasma, sc, 5 mg) | Tmax ([4]; human, plasma, sc, 5 mg) | Vd/F ([4]; human, plasma, sc, 5 mg) | half-life ([4]; human, plasma, sc, 5 mg) | CL/F ([4]; human, plasma, sc, 5 mg, CL/F (apparent total body clearance), single 5-mg subcutaneous dose, normal hepatic function, n = 13, geometric mean (geometric CV%), noncompartmental) | VSS/F (apparent volume of distribution at steady state) ([4]; single 5-mg subcutaneous dose, normal hepatic function, n = 13, geometric mean (geometric CV%), noncompartmental) | T1/2 (half-life associated with the terminal rate constant) ([4]; single 5-mg subcutaneous dose, normal hepatic function, n = 13, geometric mean (range), noncompartmental) | substrate for renal or hepatic transporters commonly involved in drug disposition [5] | decrease in liver fat content compared with insulin degludec ([6]; SURPASS-3 sub-study, 52 weeks) | non-alcoholic steatohepatitis-related biomarkers ([6]; post-hoc analysis of the phase II study, 26 weeks of treatment)
1 | dulaglutide | does not impact | – | – | – | – | – | – | – | – | – | – | – | – | –
2 | CC[C@H](C)[C@H](NC(=O)[C@H](CC(C)C)NC(=O)[C@H](Cc1c[nH]c2ccccc12)NC(=O)[C@H](CCC(N)=O)NC(=O)[C@@H](NC(=O)[C@H](Cc1ccccc1)NC(=O)[C@H](C)NC(=O)[C@H](CCCCNC(=O)COCCOCCNC(=O)COCCOCCNC(=O)CC[C@H](NC(=O)CCCCCCCCCCCCCCCCCCC(=O)O)C(=O)O)NC(=O)[C@H](CCC(N)=O)NC(=O)[C@H](C)NC(=O)[C@@H](NC(=O)[C@H](CCCCN)NC(=O)[C@H](CC(=O)O)NC(=O)[C@H](CC(C)C)NC(=O)C(C)(C)NC(=O)[C@@H](NC(=O)[C@H](CO)NC(=O)[C@H](Cc1ccc(O)cc1)NC(=O)[C@H](CC(=O)O)NC(=O)[C@H](CO)NC(=O)[C@@H](NC(=O)[C@H](Cc1ccccc1)NC(=O)[C@@H](NC(=O)CNC(=O)[C@H](CCC(=O)O)NC(=O)C(C)(C)NC(=O)[C@@H](N)Cc1ccc(O)cc1)[C@@H](C)O)[C@@H](C)O)[C@@H](C)CC)[C@@H](C)CC)C(C)C)C(=O)N[C@@H](C)C(=O)NCC(=O)NCC(=O)N1CCC[C@H]1C(=O)N[C@@H](CO)C(=O)N[C@@H](CO)C(=O)NCC(=O)N[C@@H](C)C(=O)N1CCC[C@H]1C(=O)N1CCC[C@H]1C(=O)N1CCC[C@H]1C(=O)N[C@@H](CO)C(N)=O [Tirzepatide] | – | not metabolized | 99.06% | approximately 5 days | 0.822 mL/min | 24 h | 10.6 L | 131 h | 0.988 mL/min | 10.7 (20) L | 124 (101–158) h | not a substrate | significantly greater decrease | improvement
3 | semaglutide | does not impact | – | – | – | – | – | – | – | – | – | – | – | – | –
